{"data": "Experimental data from different studies", "target": "Serine/threonine-protein kinase MARK2 (MARK2, Homo sapiens, UniProt Q7KZI7)", "note": "Compare with care: the assays were run in different laboratories."}
{"Compound": "CCN1CCN(Cc2ccc(C(=O)Nc3ccc(C)c(Oc4ccc5c(c4)CC(=O)N5)c3)cc2C(F)(F)F)CC1", "effect on": "binding", "technique": "competition with immobilised ligand", "tested at": "1 µM", "remaining binding [%]": 100}
{"Compound": "O=C(c1ccc(Nc2ncc(Cl)c(-c3ccc(Cl)s3)n2)cc1)N1CCC(N2CCCC2)CC1", "effect on": "binding", "technique": "competition with immobilised ligand", "tested at": "1 µM", "remaining binding [%]": 69}
{"Compound": "C=CC(=O)N1CCC(C(=O)NCC(=O)N2CCN(c3nc(-c4cnc(N)nc4C(F)F)nc(N4CCOCC4)n3)CC2)CC1", "effect on": "binding", "technique": "competition with immobilised ligand", "tested at": "1 µM", "remaining binding [%]": 90}
{"Compound": "CN(C)c1nccc(-c2cnn3ncccc23)n1", "effect on": "binding", "tested at": "1 µM", "remaining binding [%]": 96}
{"Compound": "O=C(Nc1cccnn1)N1CCC(=Cc2cccc(Oc3ccc(C(F)(F)F)cn3)c2)CC1", "effect on": "cell-free assay", "technique": "competition with immobilised ligand", "tested at": "1 µM", "remaining binding [%]": 100}
{"Compound": "COc1ccnn2ncc(-c3ccnc(N(C)C)n3)c12", "effect on": "binding", "tested at": "1 µM", "remaining binding [%]": 92}
{"Compound": "C[C@H](NC(=O)c1cnc2n1[C@](C)(Cc1ccc(C#N)cc1)C(=O)N2c1cc(Cl)c(F)c(Cl)c1)C(=O)NC1(c2ccccn2)CC1", "effect on": "cell-free assay", "technique": "competition with immobilised ligand", "tested at": "1 µM", "remaining binding [%]": 100}
{"Compound": "O=C(c1ccc(Nc2nccc(-c3cc4ccccc4s3)n2)cc1)N1CCC(N2CCCC2)CC1", "effect on": "binding", "technique": "competition with immobilised ligand", "tested at": "1 µM", "remaining binding [%]": 91}
{"Compound": "COc1cccc(CNC(=O)c2nc3scc(COCc4ccc(C(=O)O)cc4)c3c(=O)[nH]2)c1", "effect on": "cell-free assay", "technique": "competition with immobilised ligand", "tested at": "1 µM", "remaining binding [%]": 100}
{"Compound": "c1cncc(-c2cccc(Nc3nccc(NC4CCCCC4)n3)c2)c1", "effect on": "binding", "technique": "competition with immobilised ligand", "tested at": "10 µM", "remaining binding [%]": 81}
{"Compound": "N[C@@H]1CCN(c2nccc(-c3cnn4ncccc34)n2)C1", "effect on": "binding", "tested at": "1 µM", "remaining binding [%]": 100}
{"Compound": "CS(=O)(=O)NCC[C@H](NC(=O)c1cncc2c1cnn2-c1ccc(F)cc1)c1ccnc(S(C)(=O)=O)c1", "effect on": "cell-free assay", "technique": "competition with immobilised ligand", "tested at": "1 µM", "remaining binding [%]": 75}
{"Compound": "CN(C)c1nccc(-c2cnc3ncccn23)n1", "effect on": "binding", "tested at": "1 µM", "remaining binding [%]": 100}
{"Compound": "C[C@H](c1ccc(F)cc1)N(Cc1cccc(C(=O)O)c1)C(=O)c1cnc2ccccc2c1", "effect on": "cell-free assay", "technique": "competition with immobilised ligand", "tested at": "1 µM", "remaining binding [%]": 80}
{"Compound": "COc1cnc(Nc2cccc(S(N)(=O)=O)c2)nc1N1CCN(c2ccccc2)C(=O)C1", "effect on": "binding", "technique": "competition with immobilised ligand", "tested at": "1 µM", "remaining binding [%]": 100}
{"Compound": "O=C(Nc1c[nH]nc1C(=O)NC1CCNCC1)c1cc(F)cc(F)c1", "effect on": "binding", "technique": "competition with immobilised ligand", "tested at": "1 µM", "remaining binding [%]": 100}
{"Compound": "CN(CCCC(F)(F)F)c1nccc(-c2cnn3ncccc23)n1", "effect on": "binding", "tested at": "1 µM", "remaining binding [%]": 100}
{"Compound": "C[C@@H](c1ccc(-n2cnc3c(N)ncnc32)cc1)N1CCc2nn(C)c(Cc3ccccc3)c2C1=O", "effect on": "binding", "technique": "competition with immobilised ligand", "tested at": "0.1 µM", "remaining binding [%]": 91}
{"Compound": "Cc1cnn2ncc(-c3ccnc(N(C)C)n3)c2c1", "effect on": "binding", "tested at": "1 µM", "remaining binding [%]": 100}
{"Compound": "C[C@@]1(Cc2ccc(C#N)cc2)C(=O)N(c2cc(Cl)cc(Cl)c2)c2ncc(C(=O)NC3(c4nc(C5CCC5)no4)CC3)n21", "effect on": "cell-free assay", "technique": "competition with immobilised ligand", "tested at": "1 µM", "remaining binding [%]": 85}
{"Compound": "O=C(c1ccc(Nc2ncc(Cl)c(-c3cc4ccccc4s3)n2)cc1)N1CCC(N2CCCC2)CC1", "effect on": "binding", "technique": "competition with immobilised ligand", "tested at": "1 µM", "remaining binding [%]": 80}
{"Compound": "CC1CCCN1c1nccc(-c2cnn3ncccc23)n1 (stereo not shown)", "effect on": "binding", "tested at": "1 µM", "remaining binding [%]": 70}
